The list is not random: actives were taken first. Their share in the collection is about 2.6%.
SENP8 block-1 – blocks human SENP8 cleavage of Nedd8 substrate; recombinant SENP8, Nedd8 substrate fluorescence; inhibition, % at 20 µM; 360,000 compounds, 0.64% hits; in the data active means inhibition mostly above about 40%, no sharp cut-off; inactive means mostly below about 27%
SENP8 block-2 – SENP8 protease inhibition; 330,000 compounds, 1.2% hits; purified SENP8, Z-RLRGG-aminoluciferin cleavage, luminescence; Q96LD8; inhibition, % at 10 µM; in the data active means inhibition above about 50%
SENP6 inh – blocks the human protease SENP6. Q9GZR1. inhibition, % at 10 µM. Recombinant SENP6 catalytic domain, aminoluciferin luminescence. 330,000 compounds, 1.8% hits. AID 2599;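 active means inhibition above about 50% at the single tested dose, limit read from the data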;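 further: plate controls were DMSO wells with enzyme for no effect and DMSO wells lacking enzyme for full effect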
SENP1 inh – SENP1 (human) catalytic domain inhibition; inhibition, % at 10 µM; Q9P0U3; recombinant SENP1 catalytic domain, CyPet-SUMO1-YPet FRET cleavage; AID 624204; 360,000 compounds, 0.21% hits;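 active means inhibition at least 30% at 10 µM, raw YFP signal under a set limit, fluorescence ratio 0.5 to 1.5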;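 further: 0% = enzyme with DMSO and 100% = no enzyme wells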
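Assay system – human recombinant His6-tagged SENP1 catalytic domain enzyme · Input – SENP1 enzyme, 20 pM final · Buffer or medium – Tris pH 8 buffer plus EDTA, NaCl, BME, BSA, NP40, catalase · Schedule – 50 min reaction at room temperature · Technique – FRET read of cyan and yellow fluorescence · Control set – no-enzyme wells low, DMSO-plus-enzyme wells high control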
UCH37 DUB inh – human UCH37 deubiquitinating enzyme inhibition; inhibition, % (test concentration not listed); Q9Y5K5; AID 588478; purified proteasome/UCH37, Ub-AMC cleavage fluorescence; 330,000 compounds, 0.33% hits;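 active means mean inhibition over replicate wells above about 20%, limit read from the data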;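 further: 0% = compound-free wells with enzyme and 100% = wells lacking proteasome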
Target sequence (Q9Y5K5 whole entry, looked up): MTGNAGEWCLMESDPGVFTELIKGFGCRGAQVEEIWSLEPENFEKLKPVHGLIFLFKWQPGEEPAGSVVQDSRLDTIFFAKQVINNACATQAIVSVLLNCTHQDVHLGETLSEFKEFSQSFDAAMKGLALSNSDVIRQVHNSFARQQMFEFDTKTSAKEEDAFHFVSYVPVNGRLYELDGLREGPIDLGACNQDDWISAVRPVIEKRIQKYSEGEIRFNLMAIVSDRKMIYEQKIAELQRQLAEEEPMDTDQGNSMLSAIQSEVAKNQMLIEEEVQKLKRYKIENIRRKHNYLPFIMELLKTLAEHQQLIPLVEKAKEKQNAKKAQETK
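Signal – fluorescence, ex 355 nm, em 460 nm · System – Proteasome-bound UCH37 · Input – 0.15 nM proteasome as dispensed · Timing – 30 min preincubation with enzyme, 25 min cleavage at room temperature · Read-out basis – percent inhibition of cleavage signal versus uninhibited and no-proteasome wells · Medium – Tris-HCl pH 7.4 with ATP-MgCl2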
SENP7 block – blocks the human protease SENP7 | Q9BQF6 | recombinant SENP7, Z-RLRGG-aminoluciferin luminescence, 40 min | inhibition, % at 5 µM | 330,000 compounds, 1.5% hits;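 active means inhibition above about 50% at the single test dose, limit read from the data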;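 further: plate controls were DMSO with enzyme for no effect and no enzyme buffer wells for full effect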
SENP8 confirm – human SENP8 inhibition, confirmed | shares compounds with SENP7 block | Recombinant SENP8, Z-RLRGG-aminoluciferin luminescence, 60 min | inhibition, % at 12.5 µM | 6,200 compounds, 40% hits | AID 488912;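 active means mean inhibition across replicates above about 50%, limit read from the data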
SENP6 confirm – confirmation of human SENP6 protease inhibitors; shares compounds with SENP7 block; recombinant SENP6, Z-RLRGG-aminoluciferin luminescence; inhibition, % at 12.5 µM; 6,200 compounds, 58% hits; AID 488915
SENP7 confirm – confirmation of human SENP7 protease inhibitors | 6,200 compounds, 69% hits | AID 488917 | shares compounds with SENP7 block | inhibition, % at 12.5 µM | recombinant SENP7, Z-RLRGG-aminoluciferin luminescence, 40 min
Casp3 select – selectivity test for SENP inhibitors: human caspase-3 inhibition | purified caspase-3, Z-DEVD-aminoluciferin luminescence, 60 min | AID 488918 | shares compounds with SENP7 block | 6,200 compounds, 60% hits | inhibition, % at 12.5 µM;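 active means mean inhibition above about 50%, limit read from the data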;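 further: plate controls were enzyme with DMSO for no effect and wells without caspase-3 for full effect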
Target sequence (P42574 28-227 limits assumed): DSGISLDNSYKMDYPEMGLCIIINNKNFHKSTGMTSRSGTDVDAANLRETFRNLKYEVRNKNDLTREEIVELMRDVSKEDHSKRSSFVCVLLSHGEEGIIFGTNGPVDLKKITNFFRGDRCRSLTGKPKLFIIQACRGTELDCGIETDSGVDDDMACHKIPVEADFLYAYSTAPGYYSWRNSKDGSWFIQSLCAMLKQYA
Luc interf – interferes with luciferase luminescence in SENP counter-screen; shares compounds with SENP7 block; Pre-incubated SENP8/Z-RLRGG-aminoluciferin, luciferase luminescence interference; inhibition, % at 12.5 µM; 6,200 compounds, 39% hits; AID 488919;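 active means mean inhibition above about 50% when retested at one dose, limit read from the data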;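 further: plate controls were DMSO wells with completed reaction for no effect and substrate without enzyme for full effect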
Numbers without * were called inactive; . = not tested or not shown.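 How the source made its calls, unless noted: active means mean inhibition above about 50% in the one-dose retest (limit read from the data); inactive means the rest.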

SMILES	SENP8 block-1	SENP8 block-2	SENP6 inh	SENP1 inh	UCH37 DUB inh	SENP7 block	SENP8 confirm	SENP6 confirm	SENP7 confirm	Casp3 select	Luc interf
Cc1cccc(OCC(=O)NCC(=O)NN=Cc2ccc(O)cc2O)c1	.	.	.	.	2	.	.	.	.	.	.
CC(=NNC(=O)Cc1ccc(F)cc1)c1ccc(O)cc1	.	.	.	.	-1	.	.	.	.	.	.
CCOC(=O)Cn1cc(C=NNC(=O)c2ccc(C#N)cc2F)c2ccccc21	.	.	.	.	8	.	.	.	.	.	.
COc1cc(C=NN=C(N)N)ccc1OCc1ccccc1Cl	.	.	.	.	7	.	.	.	.	.	.
Nc1nc(-c2ccc3ccccc3c2)cs1	-255	69*	33	1	-5	74*	0	83*	97*	64*	84*
COc1ccc(N=Nc2ccc(O)c3ncccc23)cc1	28	-17	-11	2	7	-7	.	.	.	.	.
CN(C)c1ccc(C(=O)Nc2nc3c(s2)CCCC3)cc1	-397	94*	95*	0	-6	98*	14	69*	82*	58*	38
COc1cccc(N=NC2C(=O)N(C(N)=S)N=C2C)c1 (stereo not drawn)	25	79*	85*	2	14	68*	71*	86*	98*	91*	42
COC(=O)c1ccc2nc(-c3ccc4c(c3)OCO4)cn2c1	-404	50	-1	0	-30	78*	16	17	40	58*	20
Cc1ccc(C=NNC(=O)c2nnn(-c3nonc3N)c2C(C)C)o1	.	.	.	.	6	.	.	.	.	.	.
CCN(CC)c1ccc(C=NN2C(=O)c3ccccc3C2=O)c(O)c1	.	.	.	.	2	.	.	.	.	.	.
Cc1c(C)c2ccc(OCc3ccc(C(=O)O)o3)c(C)c2oc1=O	-299	65*	77*	-2	-178	50*	9	66*	79*	16	57*
CCn1ccc(C(=O)Nc2ccccc2Cl)n1	18	15	53*	3	4	50*	34	38	76*	72*	56*
Cc1nn(-c2ccccc2)c(N=Cc2ccc(O)cc2)c1-c1ccccc1	.	.	.	.	4	.	.	.	.	.	.
CC(C)=NN=C(c1ccc([N+](=O)[O-])cc1)C12CN3CN(CN(C3)C1)C2	.	.	.	.	4	.	.	.	.	.	.
CCOC(=O)c1c(C)oc2c1c(C=NCCC(=O)O)c(O)c1ccccc12	32	66*	77*	-32	17	26	-18	44	20	-3	2
CC(CC(=O)NCc1ccco1)=NNC(=O)C(c1ccccc1)c1ccccc1	.	.	.	.	2	.	.	.	.	.	.
Cc1ccnc(NC(=O)Nc2ccc3c(c2)OCO3)c1	7	-9	36	3	5	70*	9	10	12	14	-4
COc1ccccc1C(=O)NN=Cc1ccc(Cl)s1	.	.	.	.	11	.	.	.	.	.	.
CCOc1ccc(N=C2NC(=O)S/C2=C\c2ccc(N(C)C)cc2)cc1	4	6	26	-25	9	1	.	.	.	.	.
O=C(CN1C(=O)S/C(=C/C=C/c2ccccc2)C1=O)Nc1ccc(C(=O)O)cc1	-130	6	29	-2	14	5	.	.	.	.	.
COc1ccccc1C(=O)O/N=C(\N)c1ccccn1	15	38	53*	4	1	9	41	30	58*	74*	54*
COc1ccccc1N1CC(C(=O)NCCC2=CCCCC2)CC1=O (stereo not drawn)	16	5	-1	-1	0	-2	.	.	.	.	.
CC(=NNc1ccnc2cc(Cl)ccc12)c1ccc(O)cc1	.	.	.	.	4	.	.	.	.	.	.
COc1ccc(N/C=C\C(=O)c2ccc3c(c2)OCO3)cc1	-147	51*	76*	-19	3	78*	15	44	65*	54*	22
COc1cc(C=NNC(=S)Nc2cccc(C(=O)O)c2)ccc1O	.	.	.	.	10	.	.	.	.	.	.
